Assay [1] concerns the target Alpha-2A adrenergic receptor (Homo sapiens) (UniProt P08913). In words: Compound is evaluated for binding affinity towards Alpha-2A adrenergic receptor using [3H]MK912 at 10 uM.
Assay [2] addresses 5-hydroxytryptamine receptor 1A (Rattus norvegicus) (UniProt P19327). In words: Compound is evaluated for binding affinity towards 5-hydroxytryptamine 1A receptor using [3H]-8-OH- -DPAT in rat brain cortex at 10 uM. In kind it is tissue-based. An outline of the steps: (§1)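 Single-concentration screen at 10 µM in contract radioligand binding assays. Records whether inhibition of specific radioligand binding stayed below 50%.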

Assay [3] deals with T1, Adrenergic receptor alpha-1 (Rattus norvegicus, UniProt P15823+P23944+P43140).
T1 sequence (P15823 whole entry): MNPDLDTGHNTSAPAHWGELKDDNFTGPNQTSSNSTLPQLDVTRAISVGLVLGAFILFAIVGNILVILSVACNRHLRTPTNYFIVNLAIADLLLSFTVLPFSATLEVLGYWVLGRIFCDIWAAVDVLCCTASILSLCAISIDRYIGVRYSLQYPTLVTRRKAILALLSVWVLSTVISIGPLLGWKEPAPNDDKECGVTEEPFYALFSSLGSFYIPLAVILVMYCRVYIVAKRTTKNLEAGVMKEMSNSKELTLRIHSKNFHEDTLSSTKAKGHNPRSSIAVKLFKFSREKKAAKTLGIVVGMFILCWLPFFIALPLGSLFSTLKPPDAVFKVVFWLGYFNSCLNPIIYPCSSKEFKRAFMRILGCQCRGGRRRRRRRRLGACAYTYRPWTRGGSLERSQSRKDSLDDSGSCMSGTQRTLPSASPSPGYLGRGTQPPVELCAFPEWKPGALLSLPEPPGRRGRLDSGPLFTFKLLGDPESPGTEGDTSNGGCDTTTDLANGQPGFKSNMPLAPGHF
T1 sequence (P23944 whole entry): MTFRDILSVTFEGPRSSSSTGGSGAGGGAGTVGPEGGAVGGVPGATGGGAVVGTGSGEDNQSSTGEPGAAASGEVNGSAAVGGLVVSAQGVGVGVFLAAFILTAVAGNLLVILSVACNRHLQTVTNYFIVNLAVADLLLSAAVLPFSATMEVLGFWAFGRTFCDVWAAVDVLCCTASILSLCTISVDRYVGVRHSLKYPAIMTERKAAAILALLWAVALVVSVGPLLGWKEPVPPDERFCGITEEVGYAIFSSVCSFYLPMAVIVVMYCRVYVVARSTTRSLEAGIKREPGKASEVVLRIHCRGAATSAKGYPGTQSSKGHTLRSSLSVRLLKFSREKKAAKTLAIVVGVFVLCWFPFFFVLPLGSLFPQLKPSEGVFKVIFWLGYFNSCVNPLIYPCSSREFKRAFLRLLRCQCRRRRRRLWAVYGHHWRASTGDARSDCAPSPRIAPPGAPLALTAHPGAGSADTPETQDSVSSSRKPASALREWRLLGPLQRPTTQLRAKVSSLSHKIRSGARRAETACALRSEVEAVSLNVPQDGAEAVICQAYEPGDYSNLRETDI
T1 sequence (P43140 whole entry): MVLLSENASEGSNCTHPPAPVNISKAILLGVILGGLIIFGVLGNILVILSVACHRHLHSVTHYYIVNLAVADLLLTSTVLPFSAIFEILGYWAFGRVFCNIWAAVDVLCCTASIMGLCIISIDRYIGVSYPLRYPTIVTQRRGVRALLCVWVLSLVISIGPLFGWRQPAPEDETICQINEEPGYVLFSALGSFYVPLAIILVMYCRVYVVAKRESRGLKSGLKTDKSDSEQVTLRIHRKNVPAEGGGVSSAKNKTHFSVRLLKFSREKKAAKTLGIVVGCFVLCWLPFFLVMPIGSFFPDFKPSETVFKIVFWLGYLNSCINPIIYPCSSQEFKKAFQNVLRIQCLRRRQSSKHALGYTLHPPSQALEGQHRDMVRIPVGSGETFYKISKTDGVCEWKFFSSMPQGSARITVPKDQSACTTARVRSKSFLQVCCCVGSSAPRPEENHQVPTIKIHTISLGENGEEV
The experiment in a line: Binding affinity towards Alpha-1 adrenergic receptor measured by displacement of [3H]prazosin from rat brain cortex membranes. In kind it is cell membranes, Membrane. The essentials: (§2)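 Triplicate competition binding against 0.2-0.25 nM [³H]prazosin in Tris buffer pH 7.4, 30 min at room temperature. Competitor range 0.1-200 nM. Nonspecific binding defined with 10 µM phentolamine. Reaction stopped by GF/B filtration with two cold Tris washes. Membrane protein 300-400 µg per assay. Ki calculated from the data; mean ± SEM of 3-6 experiments.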
A general note: Displacement assays read how much labelled ligand stays bound in the presence of the test substance.

Assay [4] concerns the target Sigma 2 receptor. In words: Binding affinity towards Sigma 2 receptor using [3H]ifenprodil in rat brain. Type of assay: tissue-based. An outline of the steps:
(§3)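 Contract radioligand competition binding. Sources: 5-HT1 and 5-HT1A in rat brain cortex; 5-HT2 and σ2 in rat brain; σ in guinea pig brain; D2, rhD2 and rhD3 in CHO cells with [³H]spiperone; H1 in guinea pig lung with [³H]pyrilamine. Inhibition constants reported; no constant given where inhibition at 10 µM was below 50%.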

Assay [5] addresses T2, Serotonin 1 (5-HT1) receptor (Rattus norvegicus, UniProt P28564+P30940+P19327+P28565). The experiment in a line: Compound is evaluated for binding affinity towards 5-hydroxytryptamine 1 receptor using [3H]5-HT in rat brain cortex. In kind it is tissue-based. An outline of the steps: as §3
The target in the next assay is D(3) dopamine receptor (Homo sapiens, UniProt P35462). In words: Compound is evaluated for binding affinity towards recombinant human Dopamine receptor D3 using [3H]spiperone in CHO cells. Type of assay: cell-based. The essentials:
as §3

A further assay addresses Histamine H1 receptor (Cavia porcellus, UniProt P31389). In words: Compound is evaluated for binding affinity towards Histamine H1 receptor using [3H]pyrilamine in guinea pig lung. Type of assay: tissue-based. An outline of the steps: as §3
The target in assay [6] is Sodium channel alpha subunits; brain (Types I, II, III) (Rattus norvegicus) (UniProt P04775+P04774+P08104). The experiment in a line: Displacement of [3H]batrachotoxin from rat brain sodium channel at 10 uM. In kind it is tissue-based. An outline of the steps: (§4)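 Radioligand competition binding was done by an outside contract lab (Pan Lab). Inhibition constants (Ki) were derived from displacement of the stated tritiated ligand. Each compound was tested at 10 µM. Where inhibition at that concentration stayed below 50%, no Ki was reported.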

The subject of assay [7] is Sigma 2 receptor. The experiment in a line: (§5) Binding affinity towards Sigma 2 receptor using [3H]ifenprodil in rat brain at 10 uM. Type of assay: tissue-based. An outline of the steps:
as §4

For assay [8], the target named is T1, Adrenergic receptor alpha-1. In words: Compound is evaluated for binding affinity towards Alpha-1 adrenergic receptor in rat brain cortex membrane. In kind it is cell membranes. The essentials:
as §2

Assay [9] deals with T3, D(2) dopamine receptor (Homo sapiens, UniProt P14416). The experiment in a line: Compound is evaluated for binding affinity towards Dopamine receptor D2 using [3H]-spiperone in CHO cells at 10 uM. Type of assay: cell-based.
Assay [10] has as its target T2, Serotonin 1 (5-HT1) receptor. In words: Compound is evaluated for binding affinity towards 5-hydroxytryptamine 1 receptor using [3H]5-HT in rat brain cortex at 10 uM. Type of assay: tissue-based. An outline of the steps: as §1
For assay [11], the target named is T3, D(2) dopamine receptor. The experiment in a line: Compound is evaluated for binding affinity towards Dopamine receptor D2 using [3H]spiperone in CHO cells. Type of assay: cell-based. The essentials:
as §3

The target in assay [12] is Sigma 2 receptor. The description is as §5. Type of assay: tissue-based. The essentials: as §1
This is another data set of the same source.

SMILES strings stand for the structures. Bounds are passed on as bounds.

5-hydroxytryptamine receptor 1A (Rattus norvegicus), sequence (P19327 whole entry): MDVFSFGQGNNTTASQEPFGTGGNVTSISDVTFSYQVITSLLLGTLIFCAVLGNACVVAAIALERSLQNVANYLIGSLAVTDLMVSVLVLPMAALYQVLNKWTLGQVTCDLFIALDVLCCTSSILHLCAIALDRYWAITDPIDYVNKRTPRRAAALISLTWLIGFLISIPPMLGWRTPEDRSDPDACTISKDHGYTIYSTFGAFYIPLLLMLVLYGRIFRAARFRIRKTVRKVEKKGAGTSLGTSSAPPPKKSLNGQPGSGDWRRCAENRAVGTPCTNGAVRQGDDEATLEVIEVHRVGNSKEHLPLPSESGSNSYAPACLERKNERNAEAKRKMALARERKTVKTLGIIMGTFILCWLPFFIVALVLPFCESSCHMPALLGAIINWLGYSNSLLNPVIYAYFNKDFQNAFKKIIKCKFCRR
T3 sequence (P14416 whole entry): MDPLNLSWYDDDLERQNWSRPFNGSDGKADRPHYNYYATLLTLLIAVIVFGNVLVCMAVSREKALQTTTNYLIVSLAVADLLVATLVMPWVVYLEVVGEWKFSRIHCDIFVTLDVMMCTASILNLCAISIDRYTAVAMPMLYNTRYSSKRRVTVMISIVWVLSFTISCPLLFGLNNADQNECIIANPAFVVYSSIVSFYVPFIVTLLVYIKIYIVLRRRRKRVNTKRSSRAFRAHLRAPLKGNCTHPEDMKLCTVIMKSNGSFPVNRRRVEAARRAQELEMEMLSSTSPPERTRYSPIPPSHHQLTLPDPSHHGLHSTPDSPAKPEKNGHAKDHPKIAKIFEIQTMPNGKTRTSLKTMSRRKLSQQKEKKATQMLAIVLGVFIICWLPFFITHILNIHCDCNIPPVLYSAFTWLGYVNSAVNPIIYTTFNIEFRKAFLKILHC
D(3) dopamine receptor, sequence (P35462 whole entry): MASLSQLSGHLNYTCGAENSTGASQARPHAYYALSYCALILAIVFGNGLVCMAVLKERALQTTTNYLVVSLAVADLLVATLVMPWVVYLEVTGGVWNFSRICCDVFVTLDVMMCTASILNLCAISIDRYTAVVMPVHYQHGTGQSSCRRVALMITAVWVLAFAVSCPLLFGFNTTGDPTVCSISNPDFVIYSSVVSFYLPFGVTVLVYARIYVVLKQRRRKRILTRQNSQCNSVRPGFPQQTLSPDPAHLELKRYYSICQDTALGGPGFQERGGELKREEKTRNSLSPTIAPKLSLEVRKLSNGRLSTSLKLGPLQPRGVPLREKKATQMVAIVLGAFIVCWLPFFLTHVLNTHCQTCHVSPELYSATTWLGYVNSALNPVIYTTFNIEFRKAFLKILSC
Alpha-2A adrenergic receptor (Homo sapiens), sequence (P08913 whole entry): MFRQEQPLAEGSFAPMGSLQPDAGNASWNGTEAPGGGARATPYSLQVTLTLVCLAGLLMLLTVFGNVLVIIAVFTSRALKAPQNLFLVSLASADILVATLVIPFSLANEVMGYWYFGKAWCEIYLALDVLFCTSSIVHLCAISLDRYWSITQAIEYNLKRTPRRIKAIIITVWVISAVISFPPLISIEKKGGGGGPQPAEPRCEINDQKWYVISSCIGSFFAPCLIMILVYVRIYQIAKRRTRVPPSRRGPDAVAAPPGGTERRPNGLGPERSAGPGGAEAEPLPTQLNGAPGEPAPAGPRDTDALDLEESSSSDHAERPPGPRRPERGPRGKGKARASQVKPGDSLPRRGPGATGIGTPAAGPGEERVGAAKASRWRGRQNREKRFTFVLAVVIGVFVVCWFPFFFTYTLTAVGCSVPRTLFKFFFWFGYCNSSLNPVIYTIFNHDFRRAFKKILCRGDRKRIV
Histamine H1 receptor, sequence (P31389 whole entry): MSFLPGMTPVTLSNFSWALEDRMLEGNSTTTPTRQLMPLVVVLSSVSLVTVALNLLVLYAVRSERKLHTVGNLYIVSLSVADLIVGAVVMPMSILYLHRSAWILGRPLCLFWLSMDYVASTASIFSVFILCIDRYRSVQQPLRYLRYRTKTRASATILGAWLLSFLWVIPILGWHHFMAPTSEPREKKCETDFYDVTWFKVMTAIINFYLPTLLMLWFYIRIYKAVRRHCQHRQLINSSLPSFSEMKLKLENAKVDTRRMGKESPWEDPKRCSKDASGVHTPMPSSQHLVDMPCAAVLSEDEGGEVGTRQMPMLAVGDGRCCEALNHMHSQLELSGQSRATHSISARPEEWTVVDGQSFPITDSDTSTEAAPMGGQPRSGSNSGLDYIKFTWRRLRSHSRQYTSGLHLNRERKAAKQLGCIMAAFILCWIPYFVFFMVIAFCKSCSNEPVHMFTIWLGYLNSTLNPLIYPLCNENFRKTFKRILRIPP

As for `COc1ccccc1N1CCN(C[C@@H]2CN=C3c4ccccc4NC(=O)N32)CC1`, the inhibition (usually the change of the read-out against control, counted positive when it falls) in [1] is under 50%.
Consider `COc1ccccc1N1CCN(Cc2cn3c(O)nc4ccccc4c3n2)CC1`, for which the inhibition in assay [2] was under 50%. The figures for the inhibitory constant (Ki) (in [3]; at Sigma 2 receptor [4]) were 6.53 nM and 4880 nM, respectively.
Take `COc1ccccc1N1CCN(CC2CN3C(=O)Nc4ccccc4C3=N2)CC1` (stereo not drawn): the Ki (commonly a measure of affinity in units of concentration, obtained from inhibition or displacement) in [5] is 2500 nM; on D(3) dopamine receptor, 2200 nM; on Histamine H1 receptor it was 961 nM. Moreover, the inhibition (in [6]; in the assay on Sigma 2 receptor [7]) was under 50% each time.
In assay [3], `COc1ccccc1N1CCN(Cc2cnc3c4ccccc4nc(O)n23)CC1` gave an inhibition constant (Ki) of 5.06 nM. This compound also returned an inhibition with Sigma 2 receptor [7] of under 50%.
On to `Oc1nc2ccccc2c2ncc(CN3CCN(c4ccccc4Cl)CC3)n12`, for which the inhibition (in assay [2]; at D(2) dopamine receptor [9]) was under 50% throughout. In addition, the Ki in assay [8] was 7.12 nM; on Sigma 2 receptor [4] it was 3050 nM.
`COc1ccccc1N1CCN(CC2CN=C3c4ccccc4N=C(SC)N32)CC1` (stereo not drawn): the Ki in assay [10] stood at 1839 nM; at D(2) dopamine receptor [11], 449 nM. Further, the Inhibition (commonly the change of the read-out against control, counted positive when it falls) at Sigma 2 receptor [12] is under 50%.

The values above are taken from ChEMBL document CHEMBL1131058, “Studies on quinazolines and 1,2,4-benzothiadiazine 1,1-dioxides. 8.1, 2 synthesis and pharmacological evaluation of tricyclic fused quinazolines and 1,2,4-benzothiadiazine 1,1-dioxides as potential alpha1-adrenoceptor antagonists” (J Med Chem, 1998).
